Experimental data published in ChEMBL document CHEMBL1122187, “Synthesis and antiviral activity of certain carbamoylpyrrolopyrimidine and pyrazolopyrimidine nucleosides” (1982).

Columns and labels:
Vero [1] = test: In vitro antiviral activity against parainfluenza type 3(para 3) virus was determined in african green monkey kidney (vero,V) expressed as virus rating. Toxic level(1000 ug/mL); format: functional, Chlorocebus sabaeus
Procedure, shortened: (§1)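 Cell monolayers (18 h) infected with 320 TCID50 of virus. Compound was added within 15–30 min at half-log dilutions from 1000 to 1 μg/mL. After 72 h at 37 °C in 5% CO2, CPE was scored 0–4 by microscopy. VR = sum of (virus control − treated) scores, halved at partially toxic levels, divided by 10 × test cups per drug level.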

Vero [2] = test: In vitro antiviral activity against herpes simplex type 1 (HSV-1) virus was determined in african green monkey kidney (vero,V) expressed as virus rating. Toxic level(1000 ug/mL); format: functional, Chlorocebus sabaeus; procedure, shortened: as §1
Vero [3] = test: In vitro antiviral activity against vaccinia(VV) virus was determined in african green monkey kidney (vero,V) expressed as virus rating. Toxic level(1000 ug/mL); format: functional, Chlorocebus sabaeus; procedure, shortened: as §1
HEp-2 [4] = test: In vitro antiviral activity against herpes simplex type 1 (HSV-1) virus was determined in human laryngeal epithelioma (HEp-2,H)expressed as virus rating. Toxic level(100 ug/mL); format: functional; procedure, shortened: as §1
HEp-2 [5] = test: In vitro antiviral activity against parainfluenza type 3(para 3) virus was determined in human laryngeal epithelioma (HEp-2,H)expressed as virus rating. Toxic level(100 ug/mL); format: functional; procedure, shortened: as §1
HEp-2 [6] = test: In vitro antiviral activity against vaccinia(VV) virus was determined in human laryngeal epithelioma (HEp-2,H)expressed as virus rating. Toxic level(100 ug/mL); format: functional; procedure, shortened: as §1
Vero [7] = test: Percentage plaque reduction was determined against Sandfly fever (SF) virus in african green monkey kidney (vero,V) at a conc of 25-100 ug/mL. Toxic level(1000 ug/mL); 61-90; format: functional, Chlorocebus sabaeus
Vero [8] = test: Percentage plaque reduction was determined against yellow fever(YF) virus in african green monkey kidney (vero,V).Toxic level(1000 ug/mL); 61-90; format: functional, Chlorocebus sabaeus
Vero [9] = test: Percentage plaque reduction was determined against pichinde(PICH) virus in african green monkey kidney (vero,V).Toxic level(1000 ug/mL); 10-30; format: functional, Chlorocebus sabaeus
Procedure, shortened: (§2)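 Infected Vero 24-well monolayers: virus adsorbed 1 h at 37 °C, then overlaid with agar holding dilutions of compound and incubated again at 37 °C with CO₂. Plaques were stained with crystal violet and counted. Inhibition was scored as % plaque reduction bands (10-30%, 31-60%, 61-90%), each tied to a drug concentration range.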

Vero [10] = test: Percentage plaque reduction was determined against venezuelan equine encephalitis (VEE) virus in african green monkey kidney (vero,V) at a conc of <25 ug/mL. Toxic level(1000 ug/mL); format: functional, Chlorocebus sabaeus
Vero [11] = test: Percentage plaque reduction was determined against rift valley fever(RVF) virus in african green monkey kidney (vero,V) at a conc of 250-500 ug/mL. Toxic level(1000 ug/mL); 10-30; format: functional, Chlorocebus sabaeus
Vero [12] = test: Percentage plaque reduction was determined against venezuelan equine encephalitis (VEE) virus in african green monkey kidney (vero,V) at a conc of 100-250 ug/mL. Toxic level(1000 ug/mL); format: functional, Chlorocebus sabaeus
Vero [13] = test: Percentage plaque reduction was determined against venezuelan equine encephalitis (VEE) virus in african green monkey kidney (vero,V) at a conc of 25-100 ug/mL. Toxic level(1000 ug/mL); format: functional, Chlorocebus sabaeus
Vero [14] = test: Percentage plaque reduction was determined against venezuelan equine encephalitis (VEE) virus in african green monkey kidney (vero,V) at a conc of 250-500 ug/mL. Toxic level(1000 ug/mL); format: functional, Chlorocebus sabaeus
Vero [15] = test: Percentage plaque reduction was determined against venezuelan equine encephalitis (VEE) virus in african green monkey kidney (vero,V) at a conc of <25 ug/mL. Toxic level(320 ug/mL); format: functional, Chlorocebus sabaeus
Vero [16] = test: Percentage plaque reduction was determined against venezuelan equine encephalitis (VEE) virus in african green monkey kidney (vero,V) at a conc of 100-250 ug/mL. Toxic level(320 ug/mL); format: functional, Chlorocebus sabaeus
Vero [17] = test: In vitro antiviral activity against parainfluenza type 3(para 3) virus was determined in african green monkey kidney (vero,V) expressed as virus rating. Toxic level(320 ug/mL); format: functional, Chlorocebus sabaeus; procedure, shortened: as §1
Vero [18] = test: Percentage plaque reduction was determined against yellow fever (YF) virus in african green monkey kidney (vero,V).Toxic level(320 ug/mL); 10-30; format: functional, Chlorocebus sabaeus
Vero [19] = test: Percentage plaque reduction was determined against venezuelan equine encephalitis (VEE) virus in african green monkey kidney (vero,V) at a conc of 250-500 ug/mL. Toxic level(320 ug/mL); format: functional, Chlorocebus sabaeus
Vero [20] = test: Percentage plaque reduction was determined against Sandfly fever (SF) virus in african green monkey kidney (vero,V) at a conc of 100-250 ug/mL. Toxic level(320 ug/mL); format: functional, Chlorocebus sabaeus
Vero [21] = test: Percentage plaque reduction was determined against Sandfly fever (SF) virus in african green monkey kidney (vero,V) at a conc of 25-100 ug/mL. Toxic level(320 ug/mL); format: functional, Chlorocebus sabaeus
Vero [22] = test: Percentage plaque reduction was determined against rift valley fever(RVF) virus in african green monkey kidney (vero,V) at a conc of 250-500 ug/mL. Toxic level(320 ug/mL); 10-30; format: functional, Chlorocebus sabaeus
Vero [23] = test: Percentage plaque reduction was determined against Sandfly fever (SF) virus in african green monkey kidney (vero,V) at a conc of <25 ug/mL. Toxic level(320 ug/mL); format: functional, Chlorocebus sabaeus; procedure, shortened: as §2
Vero [24] = test: Percentage plaque reduction was determined against Sandfly fever (SF) virus in african green monkey kidney (vero,V) at a conc of 250-500 ug/mL. Toxic level(320 ug/mL); format: functional, Chlorocebus sabaeus
Vero [25] = test: In vitro antiviral activity against vaccinia(VV) virus was determined in african green monkey kidney (vero,V) expressed as virus rating. Toxic level(320 ug/mL); format: functional, Chlorocebus sabaeus; procedure, shortened: as §1
Vero [26] = test: In vitro antiviral activity against herpes simplex type 1 (HSV-1) virus was determined in african green monkey kidney (vero,V) expressed as virus rating. Toxic level(320 ug/mL); format: functional, Chlorocebus sabaeus; procedure, shortened: as §1
Vero [27] = test: Percentage plaque reduction was determined against venezuelan equine encephalitis (VEE) virus in african green monkey kidney (vero,V) at a conc of 25-100 ug/mL. Toxic level(320 ug/mL); format: functional, Chlorocebus sabaeus
Vero [28] = test: In vitro antiviral activity against parainfluenza type 3(para 3) virus was determined in african green monkey kidney (vero,V) expressed as virus rating. Toxic level(>1000 ug/mL); format: functional, Chlorocebus sabaeus; procedure, shortened: as §1
Vero [29] = test: In vitro antiviral activity against vaccinia(VV) virus was determined in african green monkey kidney (vero,V) expressed as virus rating. Toxic level(>1000 ug/mL); format: functional, Chlorocebus sabaeus; procedure, shortened: as §1
Vero [30] = test: In vitro antiviral activity against herpes simplex type 1 (HSV-1) virus was determined in african green monkey kidney (vero,V) expressed as virus rating. Toxic level(>1000 ug/mL); format: functional, Chlorocebus sabaeus; procedure, shortened: as §1

OC[C@H]1O[C@@H](n2cnc3c(Cl)ncnc32)[C@H](O)[C@@H]1O
Virus rating (Vero [1]): 0.4
Virus rating (Vero [2]): 0.4
Virus rating (Vero [3]): 1.8

NC(=O)c1ncnc2c1ccn2C1O[C@H](CO)[C@@H](O)[C@H]1O (some centres undefined)
Virus rating (Vero [1]): 0.4
Virus rating (HEp-2 [4]): 0
Virus rating (Vero [2]): 0.4
Virus rating (HEp-2 [5]): 0.2
Virus rating (Vero [3]): 1.3
Virus rating (HEp-2 [6]): 1.2

OC[C@H]1O[C@@H](C2=NNC3C(=S)N=CN=C23)[C@H](O)[C@@H]1O (some centres undefined)
Virus rating (Vero [1]): 1.1
Plaque reduction (Vero [7]): 61%
Plaque reduction (Vero [8]): 61%
Virus rating (Vero [2]): 0
Plaque reduction (Vero [9]): 10%
Plaque reduction (Vero [10]): 0%
Plaque reduction (Vero [11]): 10%
Plaque reduction (Vero [12]): 0%
Plaque reduction (Vero [13]): 0%
Virus rating (Vero [3]): 1
Plaque reduction (Vero [14]): 0%

OC[C@H]1O[C@@H](n2cnc3c(S)ncnc32)[C@H](O)[C@@H]1O [THIOINOSINE]
Virus rating (Vero [1]): 1.2
Virus rating (Vero [2]): 0.8
Virus rating (Vero [3]): 1.1

CSc1ncnc2c1cnn2[C@@H]1O[C@H](COC(C)=O)[C@@H](OC(C)=O)[C@H]1OC(C)=O
Plaque reduction (Vero [15]): 0%
Plaque reduction (Vero [16]): 0%
Virus rating (Vero [17]): 0
Plaque reduction (Vero [18]): 10%
Plaque reduction (Vero [19]): 0%
Plaque reduction (Vero [20]): 0%
Plaque reduction (Vero [21]): 0%
Plaque reduction (Vero [22]): 10%
Plaque reduction (Vero [23]): 0%
Plaque reduction (Vero [24]): 0%
Virus rating (Vero [25]): 0.5
Virus rating (Vero [26]): 0
Plaque reduction (Vero [27]): 0%

OC[C@H]1OC(n2ncc3c(S)ncnc32)[C@H](O)[C@@H]1O (some centres undefined)
Virus rating (Vero [28]): 0.7
Virus rating (Vero [29]): 0.9
Virus rating (Vero [30]): 0
